Series [1] can be described thus: Oral bioavailability in Sprague-Dawley rat at 30 mg/kg by LC-MS/MS analysis. The format is ADME, organism-based. The following applies: in vivo. In a few lines: (§1)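 Adult male SD rats (n = 4/group) got a single dose of compound in distilled water, orally or by injection. Blood (100–200 µL) was drawn from the orbit at 11 time points over 24 h. Blood drug levels were measured by LC–MS/MS.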

Series [2] is described as follows: Mean residence time (0 to infinity) in Sprague-Dawley rat blood at 30 mg/kg, po by LC-MS/MS analysis. Format: ADME, organism-based. Also on record: dose 30 mg/kg, route oral. The following applies: whole blood. An outline of the steps:
as §1

Series [3] in a line: Apparent volume of distribution in Sprague-Dawley rat blood at 10 mg/kg, iv by LC-MS/MS analysis. Format: ADME, organism-based. Also on record: dose 10 mg/kg, route intravenous. The conditions noted are these: whole blood, read-out: Vz. An outline of the steps: as §1
Series [4] is described as follows: Apparent clearance in Sprague-Dawley rat blood at 10 mg/kg, iv by LC-MS/MS analysis. Format: ADME, organism-based. Also on record: dose 10 mg/kg, route intravenous. The following applies: whole blood, read-out: CL(app) (converted). In a few lines: as §1
Series [5] is described as follows: Half life in Sprague-Dawley rat blood at 30 mg/kg, po by LC-MS/MS analysis. Format: ADME, organism-based. Also on record: dose 30 mg/kg, route oral. The following applies: whole blood. An outline of the steps: as §1
Series [6] in a line: AUC (0 to infinity) in Sprague-Dawley rat blood at 30 mg/kg, po by LC-MS/MS analysis. The format is ADME, organism-based. Also on record: time infinity, dose 30 mg/kg, route oral. The following applies: whole blood. An outline of the steps: as §1
Series [7] has as its target Dipeptidyl peptidase 9 (Homo sapiens) (UniProt Q86TI2). Briefly: Inhibition of DPP9 (unknown origin) up to 10 uM. An outline of the steps:
(§2)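 Compounds were serially diluted from DMSO into 20 mM Tris pH 7.4, 20 mM KCl, 0.1 mg/mL BSA. Enzyme was pre-incubated with compound for 10 min at ambient temperature. Reaction was started with Gly-Pro-AMC (10 µM final). Fluorescence (ex 400/em 505 nm) was read kinetically for 5–10 min or at a 10 min endpoint.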

Series [8] in a line: Inhibition of CYP3A (unknown origin) up to 30 uM. Format: ADME. The conditions noted are these: human.
Series [9] has as its target Dipeptidyl peptidase 8 (Homo sapiens) (UniProt Q6V1X1). The series is described as follows: Inhibition of DPP8 (unknown origin) up to 10 uM. An outline of the steps:
as §2

Structures are written as SMILES. The source made the active and inactive calls. No cut-off for these calls is given here.

Consider 2 molecules from ChEMBL document CHEMBL2346603, “Discovery of potent dipeptidyl peptidase IV inhibitors through pharmacophore hybridization and hit-to-lead optimization” (Bioorg Med Chem, 2013).

As a reminder, the bioavailability is dose-corrected exposure relative to a reference, in per cent. Low values mean poor availability, high ones good availability. As a reminder, the MRT inf is the average time that molecules of a dose stay in the body. By half-life is commonly meant how long it takes for the measured level to halve. A higher half-life goes with slow loss. A word on the AUC(0-inf): it is the area under the concentration-time curve extrapolated to infinity. Low readings indicate low exposure, high ones high exposure.

Dipeptidyl peptidase 8 (Homo sapiens), sequence (Q6V1X1 whole entry, looked up): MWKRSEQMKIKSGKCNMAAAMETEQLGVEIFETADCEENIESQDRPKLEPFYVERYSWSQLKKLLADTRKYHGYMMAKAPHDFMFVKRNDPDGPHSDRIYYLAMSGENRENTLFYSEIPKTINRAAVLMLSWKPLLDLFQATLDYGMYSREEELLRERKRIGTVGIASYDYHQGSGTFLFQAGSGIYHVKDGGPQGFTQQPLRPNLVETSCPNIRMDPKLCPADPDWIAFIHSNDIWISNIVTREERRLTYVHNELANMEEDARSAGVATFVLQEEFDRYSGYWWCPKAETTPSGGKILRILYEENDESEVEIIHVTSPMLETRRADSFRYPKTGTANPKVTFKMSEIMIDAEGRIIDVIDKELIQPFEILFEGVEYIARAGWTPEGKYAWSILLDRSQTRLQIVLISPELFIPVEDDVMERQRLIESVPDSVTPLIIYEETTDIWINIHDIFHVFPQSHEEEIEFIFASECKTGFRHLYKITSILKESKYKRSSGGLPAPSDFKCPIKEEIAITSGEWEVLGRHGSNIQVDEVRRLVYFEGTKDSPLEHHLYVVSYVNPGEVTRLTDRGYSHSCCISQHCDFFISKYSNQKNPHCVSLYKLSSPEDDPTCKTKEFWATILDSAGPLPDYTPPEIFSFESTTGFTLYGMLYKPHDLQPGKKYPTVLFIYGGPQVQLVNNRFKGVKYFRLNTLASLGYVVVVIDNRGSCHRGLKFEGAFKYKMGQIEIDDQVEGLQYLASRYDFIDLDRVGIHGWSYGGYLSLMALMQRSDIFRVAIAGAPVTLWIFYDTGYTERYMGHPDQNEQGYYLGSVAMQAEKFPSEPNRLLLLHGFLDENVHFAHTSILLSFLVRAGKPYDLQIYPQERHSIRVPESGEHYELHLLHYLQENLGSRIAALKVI
Dipeptidyl peptidase 9 (Homo sapiens), sequence (Q86TI2 2-863 limits assumed): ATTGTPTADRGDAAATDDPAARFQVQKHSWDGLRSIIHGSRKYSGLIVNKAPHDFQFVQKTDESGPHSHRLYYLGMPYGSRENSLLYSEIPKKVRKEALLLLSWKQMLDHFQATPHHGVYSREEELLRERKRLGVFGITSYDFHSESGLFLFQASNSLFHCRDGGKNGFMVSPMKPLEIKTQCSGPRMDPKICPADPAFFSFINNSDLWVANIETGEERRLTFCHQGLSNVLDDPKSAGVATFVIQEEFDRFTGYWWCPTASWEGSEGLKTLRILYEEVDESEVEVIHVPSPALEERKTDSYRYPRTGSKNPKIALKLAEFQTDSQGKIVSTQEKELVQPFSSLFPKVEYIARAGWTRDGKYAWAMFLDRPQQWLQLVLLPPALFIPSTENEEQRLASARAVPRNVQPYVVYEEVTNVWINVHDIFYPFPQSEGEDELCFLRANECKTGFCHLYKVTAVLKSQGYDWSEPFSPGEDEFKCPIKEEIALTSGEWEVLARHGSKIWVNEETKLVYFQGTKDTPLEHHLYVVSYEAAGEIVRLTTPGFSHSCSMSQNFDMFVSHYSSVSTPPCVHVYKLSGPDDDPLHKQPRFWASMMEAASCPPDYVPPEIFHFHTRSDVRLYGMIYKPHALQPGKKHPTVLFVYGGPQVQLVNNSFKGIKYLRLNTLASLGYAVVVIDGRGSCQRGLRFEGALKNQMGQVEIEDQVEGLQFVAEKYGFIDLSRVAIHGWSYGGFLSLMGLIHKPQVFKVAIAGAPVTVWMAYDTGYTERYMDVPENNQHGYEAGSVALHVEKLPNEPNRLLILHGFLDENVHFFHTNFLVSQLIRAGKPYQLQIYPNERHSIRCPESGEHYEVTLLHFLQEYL

In series [1], `CC#CCn1c(N2CCC[C@@H](N)C2)nc2ccn(Cc3nc(C)c4ccccc4n3)c2c1=O` showed a bioavailability of 82.9%. Further, the MRT inf in series [2] was determined as 8.3 h. The Vd in [3] amounted to 4 L/kg. Besides, the clearance in [4] is 16.7 mL/min/kg. Besides, in series [5], the half-life is 4.9 h. The AUC(0-inf) in series [6] came out at 25300 ng·h/mL. The inhibition result in series [7] and in series [9] was “inactive” throughout. In series [8], the “inhibition (INH)” value is “Not Active”.
Molecule `N#Cc1ccccc1Cn1c(N2CCC[C@@H](N)C2)nc2c(Br)c[nH]c2c1=O` yielded a bioavailability in [1] of 41%. In [5], this molecule had a half-life of 2 h.
